This is a sample that favours compounds with a hit; in the whole collection about 8.2% have one here.
M1 agonist: M1 muscarinic receptor agonists, primary screen, CHO-M1 cells, Fluo-4 calcium, agonist mode; Muscarinic acetylcholine receptor M1; Fluo-4 calcium fluorescence; active compounds read high; B-score at 10 µM; 64,000 compounds, 3% hits; AID 626, 2007;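 active means fluorescence rise, raw or as B-score row- and column-corrected plate score, outside the 99.7% band of its plate's samples, either direction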
SF1 activator: activators of human SF-1, primary screen, cell-based, CHO-K1, Gal4-SF-1 LBD, luciferase luminescence. Steroidogenic factor 1 (Homo sapiens), Q13285. CHO-K1 Gal4-SF-1 LBD luciferase reporter; % increase over DMSO SF-1-specific signal. activation, % at 10 µM. 65,000 compounds, 1.9% hits;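 active means activation above the mean activation of all tested compounds plus 3 SD, cut at about 50% in these data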
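Test system: CHO-K1 cells co-transfected with Gal4 DBD–human SF-1 LBD, 5xGal4 luciferase reporter. Quantity: 4,000 cells per well. Compound: 10 µM only. Incubation: compound added 1 h post-seeding, 20 h exposure at 37 °C, 5% CO2. Detection: SteadyLite luciferase luminescence. Replication: one test per compound.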
RORa activator: activators of orphan receptor RORA, primary screen, cell-based, luminescence; Nuclear receptor ROR-alpha (Homo sapiens), P35398; CHO-K1 Gal4-RORA LBD luciferase reporter; percent increase over mock-subtracted basal signal; activation, % at 10 µM; 65,000 compounds, 1.5% hits;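 active means activation above the mean of all tested compounds plus 3 SD, cut at about 49% in these data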;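 further: 0% = DMSO-treated RORA cells and 100% = added signal equal to DMSO minus mock-transfected cells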
M1 antagonist: antagonists of rat M1 muscarinic receptor; CHO-M1 cells, Fluo-4 calcium, ACh EC80 antagonist mode; active compounds read low; B-score at 10 µM; 64,000 compounds, 3.4% hits; AID 628, 2007;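 active means calcium fluorescence response, raw or row-and-column corrected B-score, differing from the plate sample mean either way at a set confidence level, mostly lower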
Target sequence (P08482 whole entry, looked up): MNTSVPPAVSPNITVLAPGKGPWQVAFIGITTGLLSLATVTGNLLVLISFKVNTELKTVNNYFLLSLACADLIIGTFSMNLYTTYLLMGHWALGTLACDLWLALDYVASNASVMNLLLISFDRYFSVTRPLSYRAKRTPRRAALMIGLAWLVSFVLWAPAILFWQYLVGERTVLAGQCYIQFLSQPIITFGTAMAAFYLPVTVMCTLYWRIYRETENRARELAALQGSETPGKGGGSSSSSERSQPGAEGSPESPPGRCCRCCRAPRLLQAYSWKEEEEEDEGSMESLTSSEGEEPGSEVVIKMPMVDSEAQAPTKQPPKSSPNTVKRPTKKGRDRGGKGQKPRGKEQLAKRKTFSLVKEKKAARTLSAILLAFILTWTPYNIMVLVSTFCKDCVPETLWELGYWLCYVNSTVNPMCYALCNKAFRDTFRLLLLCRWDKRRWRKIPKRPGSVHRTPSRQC
HePTP inhibitor: inhibitors of human HePTP phosphatase, primary screen, biochemical, absorbance, leukemia target; Tyrosine-protein phosphatase non-receptor type 7 (Homo sapiens), P35236; recombinant HePTP phosphatase activity, OD absorbance; inhibition, % at 20 µM; 110,000 compounds, 0.64% hits; in the data active means inhibition above about 50%;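 further: plate controls were vehicle for no effect and reference inhibitor for full effect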
D1 allo mod: D1 CRE-luciferase signal change, two-sided – cell-based, HEK293 D1, dopamine EC30, D1 allosteric modulator project, primary screen; D(1A) dopamine receptor (Homo sapiens), P21728; 58,000 compounds, 5.9% hits; dopamine EC30 potentiation; actives deviate in either direction; B-score at 10 µM;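 active means luminescence count or its row- and column-corrected plate score outside the 99.7% band of the plate's sample wells, on either side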
* hit, by the source's call; . = no result given.

SMILES	M1 agonist	SF1 activator	RORa activator	M1 antagonist	HePTP inhibitor	D1 allo mod
O=C(CNC(=O)c1ccccc1C(=O)O)c1ccccc1	-0.015	56*	29	0.078	11	-0.65
Nc1ccc(-c2nc3ccc(N)cc3o2)cc1	-0.68	5	-2	-0.92	1	-3.1*
Cc1sc(-c2c(C#N)c(N)nc3c2CCCCC3)cc1[N+](=O)[O-]	.	.	.	.	-5	.
O=C(O)C1CC(O)CN1C(=O)Oc1ccccc1 (stereo not given)	.	.	.	.	105*	.
Cc1ncoc1C(=O)Nc1ccc(Oc2ccccc2)cc1	-2.4	59*	32	-1.7	5	-0.67
CC(C)CC(NC(=O)c1ccccc1)C(=O)OCC(=O)Nc1cccc2ccccc12 (stereo not given)	.	.	.	.	-4	.
CCN(CC)c1ccc(C(=O)n2cnc3ccccc32)cc1	-0.37	64*	39	-0.87	6	0.41
COC(=O)C1C(=O)C2=C(CC1C)NC(=O)CC2c1ccc(O)c(OC)c1 (stereo not given)	0.93	-3	-1	0.46	-4	-0.35
COc1ccc(OC)c(C(=O)CSc2nc3c(c(=O)n(C)c(=O)n3C)n2C(C)C)c1	-1.5	-9	8	0.069	1	6.1*
CN(C)C=NCCn1c(N2CCOCC2)nc2c1c(=O)n(C)c(=O)n2C	0.7	-3	7	-0.99	5	-3.8*
CC(C)C(=O)Nc1ccc(Nc2ccccc2)cc1	-1.2	12	34	-0.058	3	-0.039
Cc1cc(O)c(/C=N/c2ccccn2)c(=O)o1	-0.81	-9	-13	0.57	.	-0.024
Nc1nc(CSc2nc3ccccc3[nH]2)cs1	-0.87	10	29	0.41	-2	-1.4
Cc1ccc2oc(-c3ccc(NC(=O)c4ccc(-c5ccc(Cl)cc5)o4)cc3O)nc2c1	.	.	.	.	94*	.
CCc1ccc(C(=O)NC2CCCCC2)s1	0.55	59*	55*	0.18	4	-2.1
CN1C(=O)C(=Cc2ccc(N3CCOCC3)cc2)C(=O)N(C)C1=O	.	.	.	.	-14	.
O=C(c1cccc([N+](=O)[O-])c1)c1ccc2c(c1)C(=O)NC2=O	.	.	.	.	104*	.
COc1cc(C2=NOC(C(=O)NCc3ccco3)C2)cc(OC)c1OC (stereo not given)	-0.91	55*	82*	0.35	-4	-1.7
Cc1ccc(-c2c3c(=O)n(C)c(=O)n(C)c3c3c(C)cc(C)nn23)cc1	9.5*	-5	-3	-13*	11	.
Cc1cc(C)nc(NC(=NCCc2c[nH]c3ccccc23)NC(=O)c2ccco2)n1	0.16	-1	8	0.31	7	-0.88
COc1c(C)cccc1C(=O)Nc1ccc(N2CCN(S(C)(=O)=O)CC2)cc1	0.16	107*	46	0.04	0	-0.0028
CC(NC(=O)c1ccccc1Cl)c1ccccc1 (stereo not given)	.	.	.	.	98*	.
CCN(CC)c1ccc(NC(=O)c2ccc(Br)o2)cc1	.	39	102*	.	7	-3.5
C=CCNC(=O)CN(Cc1ccccc1)S(=O)(=O)c1ccc(OC)cc1	.	.	.	.	6	.
COCCNC(=O)c1ccc(NC(C)=O)cc1	.	.	.	.	-3	.
SMILES	M1 agonist	SF1 activator	RORa activator	M1 antagonist	HePTP inhibitor	D1 allo mod
Cc1sc(NC(=O)/C=C\C(=O)O)nc1-c1ccccc1	.	.	.	.	103*	.
COC(=O)CSc1nc(-c2cccs2)ccc1C#N	0.48	83*	60*	0.11	8	.
CCCCn1nc(C(=O)NC2=NCCS2)c2ccccc2c1=O	1.2	0	0	0.18	5	2.2
Ic1ccc(OCCCn2ccnc2)cc1	.	.	.	.	0	.
CCOC(=O)c1ccc(COC(=O)CNC(=O)CNC(=O)c2ccc(OC)cc2)o1	-0.34	-9	-2	0.54	10	0.91
O=C(O)c1ccc(N/C(=N\S(=O)(=O)c2ccc(Cl)cc2)c2ccccc2)cc1	.	.	.	.	5	.
CCC(Oc1ccccc1)C(=O)Nc1nc2ccc(S(C)(=O)=O)cc2s1 (stereo not given)	.	.	.	.	10	.
CCOC(=O)N1CCN(C(=O)CN(c2cccc(C(F)(F)F)c2)S(=O)(=O)c2ccccc2)CC1	0.38	-7	7	0.71	5	.
O=C(COC(=O)c1cc2ccccc2o1)c1ccccc1	0.72	11	-14	0.0061	5	0.072

Screening results (PubChem BioAssay)
